High-throughput results from PubChem.
TAAR1 antagonist – human TAAR1 antagonism | Q96RJ0 | CHO RD-HGA16 TAAR1, Fluo-8 calcium fluorescence, antagonist | inhibition, % at 3 µM | 360,000 tested, 1.5% active;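 active = inhibition above a per-plate cutoff, the mean inhibition of test compounds on that plate plus 3 SD, cut at about 49% in these data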;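 note: 0% = DMSO plus EC80 beta-PEA response and 100% = DMSO alone without agonist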
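Test system: hTAAR1-expressing CHO RD-HGA16 cells, Gα16-coupled; Probe or stimulus: EC80 β-phenethylamine stimulus; Compound dosing: single nominal final test compound concentration of 3 µM; Timing: 140 s kinetic read after compound, 140 s after agonist; Signal: Fluo-8 calcium-sensitive fluorescence; Measure: % inhibition of agonist calcium response; Controls: DMSO and EC80 PEA controls.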
TAAR1 ag – agonists of human TAAR1; Q96RJ0; CHO RD-HGA16 TAAR1, Fluo-8 calcium fluorescence; vehicle wells 0%, saturating PEA agonist 100%; activation, % at 3 µM; 360,000 tested, 0.99% active; AID 624467;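 active = activation above the mean activation of all test compounds in the run plus 3 SD, cut at about 38% in these data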
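Assay system: CHO-derived RD-HGA16 cells with stable Gα16 and human TAAR1; timing: 17-24 h seeding, 75 min 37 °C dye, 30 min RT; read-out: % activation from peak over basal fluorescence ratio, DMSO-to-PEA scaled; measured by: kinetic Fluo-8 calcium fluorescence; benchmarks: low control DMSO, high control PEA (EC100); doses: 3 µM single concentration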
OX1R antag-1 – antagonists of human orexin 1 receptor; CHO/OX1R cells, Fluo-8 calcium fluorescence, orexin A; O43613; 330,000 tested, 0.43% active; AID 434989; inhibition, % at 5 µM;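 active = inhibition above its plate's threshold, mean inhibition of all tested compounds on the plate plus 3 SD, cut at about 37% in these data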;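 note: 0% = orexin A challenge wells and 100% = SB-334867-A antagonist wells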
Target sequence (O43613 whole entry, looked up): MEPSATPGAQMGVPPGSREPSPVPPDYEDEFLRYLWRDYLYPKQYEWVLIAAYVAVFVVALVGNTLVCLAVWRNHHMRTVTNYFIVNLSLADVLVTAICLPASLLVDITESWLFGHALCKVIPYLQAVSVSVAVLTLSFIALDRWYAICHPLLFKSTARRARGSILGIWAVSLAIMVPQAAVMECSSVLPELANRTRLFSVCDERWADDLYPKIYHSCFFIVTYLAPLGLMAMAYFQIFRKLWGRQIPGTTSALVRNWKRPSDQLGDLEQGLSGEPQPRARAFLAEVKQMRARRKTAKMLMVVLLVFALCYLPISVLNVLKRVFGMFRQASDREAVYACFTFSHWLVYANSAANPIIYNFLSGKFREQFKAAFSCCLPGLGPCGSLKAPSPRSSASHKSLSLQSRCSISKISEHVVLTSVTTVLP
CHO parental Ca – signal in parental CHO cells, OX1R antagonist counter-screen. parental CHO-K1, ATP-induced calcium, Fluo-8 fluorescence. inhibition, % at 5.6 µM. 330,000 tested, 0.63% active. AID 463079;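 active = inhibition above that plate's mean sample inhibition plus 3 SD, cut at about 26% in these data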;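 note: 0% = ATP-challenged DMSO wells and 100% = DMSO wells without ATP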
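Measured by: calcium-sensitive Fluo-8 fluorescence / Test system: CHO parental line / Controls: ATP-challenged DMSO wells low, unchallenged DMSO wells high / Measure: % inhibition / Compound: single nominal dose of 5.6 µM per compound / Replicates: single well per compound, no replicates / Reagent: ATP as calcium-mobilizing challenge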
OX1R antag-2 – OX1R (human) antagonism; O43613; OX1R-expressing cells, FRET antagonist read-out; inhibition, % at 6.6 µM; 330,000 tested, 1.8% active; AID 485270; in the data active = inhibition mostly above about 38%, no sharp cut-off; inactive = mostly below about 40%;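 note: 0% = agonist challenge alone and 100% = reference antagonist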
OX1R Ca confirm – OX1R (human) antagonism, confirmed. shares compounds with OX1R antag-1. CHO/OX1R cells, orexin A calcium Fluo-8 fluorescence. inhibition, % at 5 µM. 1,100 tested, 38% active; in the data active = inhibition above about 29%;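 note: 0% = agonist challenge alone and 100% = reference antagonist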
CHO Ca triplic – counter-screen for OX1R antagonists: effect in parental CHO cells | shares compounds with OX1R antag-1 | parental CHO-K1, ATP-induced calcium, Fluo-8 fluorescence | inhibition, % at 5.6 µM | 1,100 tested, 9.3% active | AID 492965;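 active = inhibition above a per-plate limit, the mean inhibition of that plate's test compounds plus 3 SD, cut at about 25% in these data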;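 note: 0% = ATP challenge with DMSO and 100% = DMSO without ATP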
OX1R HTRF confirm – OX1R (human) antagonism, HTRF confirmed; inhibition, % at 6.6 µM; 1,800 tested, 49% active; OX1R-expressing cells, HTRF antagonist assay; shares compounds with OX1R antag-2; in the data active = inhibition above about 55%;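 note: CHO cells expressing OX1R stimulated with orexin A at about EC80; 0% = agonist challenge alone and 100% = reference antagonist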
CHO-K1 HTRF – counter-screen for OX1R antagonists: effect in parental CHO-K1 cells; shares compounds with OX1R antag-2; HTRF counterscreen; inhibition, % at 6.6 µM; 1,800 tested, 48% active; AID 493232; in the data active = inhibition above about 17%;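 note: 0% = agonist challenge with vehicle and 100% = vehicle alone without agonist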
An asterisk follows results filed as active; nt = no result shown. In the library only some 4% were active in any assay of this set; here they are far more common.

SMILES	TAAR1 antagonist	TAAR1 ag	OX1R antag-1	CHO parental Ca	OX1R antag-2	OX1R Ca confirm	CHO Ca triplic	others
COc1ccccc1-c1coc2c(CN3CCCC(C)C3)c(O)ccc2c1=O (stereo not drawn)	7	-1	-24	-11	5	nt	nt
CCCN(CCC)C(=O)COc1cc(=O)n(CC)c2ccccc12	-5	1	-32	-9	21	nt	nt
COC(=O)C1=C(C)N(Cc2cccc(C(F)(F)F)c2)C(=NCc2ccc(OC)cc2)NC1c1ccccc1C(F)(F)F (stereo not drawn)	6	6	nt	nt	nt	nt	nt
CCOC(=O)c1c(NC(=O)CSc2nc3c(c(=O)n(C)c(=O)n3C)n2C(C)C)sc(C)c1C	7	-3	-11	-12	8	nt	nt
Nc1nc2c(ncn2[C@@H]2O[C@H](C(=O)N[C@H](Cc3ccccc3)C(=O)NC3CCCCC3)[C@@H](O)[C@H]2O)c(=O)[nH]1	-19	3	nt	nt	nt	nt	nt
Cc1ccc2nsnc2c1S(=O)(=O)N1CCN(C)CC1	18	-3	-5	-2	39	nt	nt
Cc1cc(O)cc2c(=O)c3ccccc3sc12	-21	3	52*	14	86*	56*	-1	OX1R HTRF confirm=92*;CHO-K1 HTRF=6
CCNc1nc2c(c(=O)[nH]c(=O)n2C)n1CCCc1ccccc1	-4	7	26	-4	5	3	3
CCn1c2ccc(F)cc2c2nc3ccccc3nc21	0	8	34	-17	95	27	-4
O=[N+]([O-])c1ccc(/C=N\NS(=O)(=O)c2ccc(F)cc2)o1	-2	2	27	1	7	-3	3
CC1CCCC(NC(=O)COC(=O)COc2ccc(C#N)cc2)C1C (stereo not drawn)	11	3	4	-13	14	nt	nt
CC(=O)Nc1ccc(NC(=O)C(C)OC(=O)C(C)SCC(=O)Nc2ccc(F)cc2)cc1 (stereo not drawn)	14	0	28	-4	89*	46*	-2	OX1R HTRF confirm=87*;CHO-K1 HTRF=-1
O=C(COC(=O)C1=COCCO1)Nc1cc(C(F)(F)F)ccc1Cl	-2	6	9	-13	11	nt	nt
COCCN(C(=O)c1csnn1)C(C(=O)NC1CCCC1)c1ccccc1F (stereo not drawn)	-4	-2	-16	-3	11	nt	nt
O=C(Nc1ccc2nc(-c3cccs3)c(-c3cccs3)nc2c1)N1CCOCC1	45	20	21	-2	73*	25	0	OX1R HTRF confirm=44;CHO-K1 HTRF=14
CCN(CC)c1ccc(C(=O)NNC(=O)CCl)cc1	4	1	5	-12	17	nt	nt
CCOC(=O)c1ccc(Nc2cnc3ccccc3n2)cc1	-29	0	46*	-7	62*	23	-5	OX1R HTRF confirm=50;CHO-K1 HTRF=0
COc1ccc(CN(C(=O)CN2C(=O)C(C)Oc3ccccc32)C2CCCC2)c(OC)c1 (stereo not drawn)	nt	nt	59*	-29	84*	24	-13	OX1R HTRF confirm=77*;CHO-K1 HTRF=4
CC1=CC(=C(C#N)C#N)C=C(C)N1Cc1ccccc1	10	2	-35	-8	10	nt	nt
c1ccc(-c2nccc(-c3ccc4c(c3)OCO4)n2)cc1	-4	1	33	-9	90*	13	17	OX1R HTRF confirm=84*;CHO-K1 HTRF=8
CCCN(CC(=O)Nc1ccccc1OC)C(=O)CSc1ccc(Br)cc1C	6	3	54*	-24	58*	22	-11	OX1R HTRF confirm=73*;CHO-K1 HTRF=4
O=C(CC1CCCC1)N[C@@H](Cc1cccnc1)C(=O)N1CCC[C@H]1C(=O)NC1CCCC1	-2	1	nt	nt	nt	nt	nt
